For assay [1], the system named is L1210. In words: Antiproliferative activity against mouse L1210 cells after 2 days by coulter counter method. In kind it is functional, cell-based. Conditions: L1210, 48 h. In short, it runs like this: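 Cells seeded at 300,000-500,000 cells/mL, mixed 1:1 with compound dilutions and incubated 2 days at 37 °C. Cell number counted by Coulter counter. IC50 is the concentration giving 50% inhibition of proliferation, taken from dose-response curves. Mean ± SE of at least three independent experiments.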

The subject of assay [2] is FM3A. The assay can be described thus: Antiproliferative activity against mouse FM3A cells after 2 days by coulter counter method. In kind it is functional, cell-based. The settings on record: 48 h. The method in brief: (§1)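 Cells seeded at 300,000-500,000 cells/mL, mixed 1:1 with compound dilutions and incubated 2 days at 37 °C. Cell number counted by Coulter counter. Mean ± SE of at least three independent experiments.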

Assay [3] has as its system MOLT-4. The assay can be described thus: Antiproliferative activity against human MOLT4 cells after 2 days by coulter counter method. In kind it is functional, cell-based. Conditions: MOLT-4, 48 h. The method in brief: as §1
For assay [4], the system named is CCRF-CEM. The assay can be described thus: Antiproliferative activity against human CEM cells after 2 days by coulter counter method. In kind it is functional, cell-based. Conditions: 48 h. The method in brief: as §1
Assay [5] deals with HeLa. In words: Antiproliferative activity against human HeLa cells after 2 days by coulter counter method. In kind it is functional, cell-based. The settings on record: 48 h. In short, it runs like this: as §1
Assay [6] is described as follows: Inhibition of bovine brain tubulin polymerization by turbidimetry. Details: species or system Bos taurus. The method in brief:
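Purified bovine brain tubulin (10 μM) preincubated with varying compound concentrations in glutamate buffer at 30 °C, then chilled to 0 °C. GTP added, mixtures warmed to 30 °C in a recording spectrophotometer and assembly followed turbidimetrically.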

The species named for assay [7] is Bos taurus. The assay can be described thus: Displacement of [3H]colchicine from bovine brain tubulin at 1 uM. In short, it runs like this:
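Reaction mixtures held 1 μM bovine brain tubulin, 5 μM [3H]colchicine and 1 μM test compound. Inhibition of radiolabelled colchicine binding to tubulin was measured.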

In assay [8] the test system is HeLa. The assay can be described thus: Cell cycle arrest in human HeLa cells assessed as accumulation at G1 phase at 30 nM after 24 hrs uisng propidium iodide staining by flow cytometry. In kind it is functional. In short, it runs like this: (§2)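 Exponentially growing HeLa cells (5×10^5) treated 24 h. Floating and trypsinized cells pooled, fixed in ice-cold 70% ethanol, lysed with RNaseA buffer and stained with propidium iodide. DNA histograms acquired by flow cytometry. Percentages of G1, S and G2/M phases calculated on living cells, with the sub-G1 peak also scored.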
For orientation: A flow cytometer gives signals particle by particle.

In assay [9] the test system is HeLa. The assay can be described thus: Cell cycle arrest in human HeLa cells assessed as accumulation at S phase at 30 nM after 24 hrs uisng propidium iodide staining by flow cytometry. Format: functional. In short, it runs like this: as §2
The test system of assay [10] is HeLa. In words: Cell cycle arrest in human HeLa cells assessed as accumulation at G2/M phase at 30 nM after 24 hrs uisng propidium iodide staining by flow cytometry. In kind it is functional. The method in brief:
as §2

Assay [11] deals with HeLa. The assay can be described thus: Cell cycle arrest in human HeLa cells assessed as accumulation at subG1 phase at 30 nM after 24 hrs uisng propidium iodide staining by flow cytometry. Format: functional. The method in brief:
as §2

Assay [12] relates to HeLa. In words: Induction of apoptosis in human HeLa cells assessed as appearance of hypodiploid cells after 24 hrs using propidium iodide staining by flow cytometry. Format: functional, cell-based. In short, it runs like this: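 HeLa cells (5×10^5, exponential growth) exposed to a range of concentrations for 24 h, then ethanol-fixed (70%, ice-cold), RNaseA-treated and propidium iodide-stained for flow cytometry. Apoptotic fraction taken as the cells forming a sub-G1 peak.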

The text below walks through data of ChEMBL document CHEMBL1152432, “2-Arylamino-4-amino-5-aroylthiazoles. "One-pot" synthesis and biological evaluation of a new class of inhibitors of tubulin polymerization” (J Med Chem, 2009).

By IC50 is commonly meant the midpoint of a concentration-inhibition curve. Low readings indicate inhibition by little substance, high ones a need for much substance. Broadly, the inhibition is the drop in the measured response relative to a control, in per cent. High values mean strong suppression, low ones little suppression.

As to `COc1ccc(C(=O)c2sc(Nc3ccccc3)nc2N)cc1`, the IC50 in assay [1] is over 10 µM; in assay [2] it was over 10 µM; in assay [3] it was 6.9 µM; in [4], 9.1 µM; in assay [5], over 10 µM.

`COc1cccc(Nc2nc(N)c(C(=O)c3ccccc3)s2)c1`: the IC50 in assay [1] was 8.2 µM; in assay [2] it was 5 µM; in assay [3] it was 1.5 µM; in assay [4], 2.9 µM; in [5] it was 3.2 µM; in assay [6] it was 3.6 µM. The compound further came in with an inhibition in assay [7] of 43%.

Consider `COc1ccc(Nc2nc(N)c(C(=O)c3ccc(Cl)cc3)s2)cc1`, for which the IC50 came out at 0.084 µM in [1]; 0.059 µM in [2]; 0.013 µM in assay [3]; 0.019 µM in assay [4]; 0.083 µM in assay [5]; 1.1 µM in assay [6]. Also, the inhibition in assay [7] was determined as 89%. Besides, the Activity in assay [8] is 17.1%; in assay [9], 18.9%; in [10] it was 64%; in [11], 23.3%; in assay [12] it was “Dose-dependent effect”.

Turning to `COc1ccccc1C(=O)c1sc(Nc2ccccc2)nc1N`, the IC50 in assay [1] is 1.1 µM; in assay [2] it was 1.1 µM; in assay [3], 1.3 µM; in [4] it was 0.73 µM; in [5], 1.2 µM.

Consider `COc1ccc(Nc2nc(N)c(C(=O)c3cc(OC)c(OC)c(OC)c3)s2)cc1`, for which the IC50 in [1] was found to be 1.5 µM; in [2], 2.2 µM; in assay [3], 0.48 µM; in [4], 1.1 µM; in [5], 0.56 µM.

As to `Nc1nc(Nc2ccccc2)sc1C(=O)c1ccccc1`, the IC50 in [1] was determined as 8.1 µM; in assay [2], 8.2 µM; in assay [3], 7.3 µM; in [4], 3.9 µM; in assay [5] it was 6.1 µM. Moreover, the inhibition in assay [7] worked out at 35%.

In the case of `COc1ccc(Nc2nc(N)c(C(=O)c3ccc(OC)c(OC)c3)s2)cc1`, the IC50 was determined as 0.038 µM in assay [1]; 0.071 µM in assay [2]; 0.037 µM in assay [3]; 0.01 µM in assay [4]; 0.052 µM in assay [5]; 2.8 µM in assay [6]. This compound had an inhibition in assay [7] of 63%. In addition, the Activity in [8] was 35.7%; in assay [9], 15.5%; in assay [10] it was 48.8%; in assay [11] it was 17.8%; in assay [12] it was “Dose-dependent effect”.

Turning to `COc1cccc(C(=O)c2sc(Nc3ccccc3)nc2N)c1`, the IC50 came out at 7.6 µM in assay [1]; 6.2 µM in assay [2]; 1.3 µM in [3]; 2.3 µM in [4]; 1.7 µM in [5].

Consider `COc1ccc(Nc2nc(N)c(C(=O)c3ccc(Br)cc3)s2)cc1`, for which the IC50 was found to be 0.11 µM in [1]; 0.1 µM in assay [2]; 0.016 µM in [3]; 0.039 µM in [4]; 0.079 µM in [5].

As for `COc1ccc(Nc2nc(N)c(C(=O)c3cccc(OC)c3)s2)cc1`, the IC50 was 0.035 µM in assay [1]; 0.05 µM in assay [2]; 0.004 µM in assay [3]; 0.0099 µM in [4]; 0.037 µM in [5]; 1.4 µM in assay [6]. This compound displayed an inhibition in assay [7] of 84%. Further, the Activity was 40% in [8], 20.8% in [9], 39.2% in [10] and 9.6% in [11].

As for `COc1ccc(/C=C\c2cc(OC)c(OC)c(OC)c2)cc1O` [COMBRETASTATIN A4], the IC50 in assay [6] amounted to 1.4 µM.

In the case of `COc1ccc(/N=c2/[nH]c(N)c(C(=O)c3ccc(OC)cc3)s2)cc1`, the IC50 in assay [1] was found to be 0.47 µM; in assay [2], 0.63 µM; in assay [3], 0.32 µM; in assay [4] it was 1.2 µM; in assay [5], 0.33 µM.

On to `COc1cccc(Nc2nc(N)c(C(=O)c3cc(OC)c(OC)c(OC)c3)s2)c1`, for which the IC50 in assay [1] was found to be 2.1 µM; in assay [2] it was 2 µM; in assay [3] it was 0.53 µM; in assay [4], 1.3 µM; in assay [5], 1 µM.

Take `COc1cc(C(=O)c2sc(Nc3ccc(Cl)cc3)nc2N)cc(OC)c1OC`: the IC50 in assay [1] was determined as 0.42 µM; in [2] it was 0.42 µM; in [3], 0.11 µM; in assay [4], 0.19 µM; in [5] it was 0.18 µM.

As for `COc1ccc(C(=O)c2sc(Nc3ccccc3)nc2N)cc1OC`, the IC50 in assay [1] is over 10 µM; in [2] it was over 10 µM; in [3], 5.5 µM; in [4] it was 6.9 µM; in [5], 6 µM.

With `COc1cc(C(=O)c2sc(Nc3ccccc3)nc2N)cc(OC)c1OC`, the IC50 in assay [1] turned out to be 0.018 µM; in assay [2], 0.023 µM; in [3] it was 0.006 µM; in assay [4], 0.0094 µM; in assay [5], 0.014 µM; in [6], 2.5 µM. Moreover, in [7], the inhibition is 75%. Besides, the Activity in assay [8] is 32.1%; in [9] it was 25.6%; in assay [10], 42.3%; in [11], 22.2%; in assay [12], “Dose-dependent effect”.

For the compound `COc1ccc(Nc2nc(N)c(C(=O)c3ccccc3OC)s2)cc1`, the IC50 in assay [1] came to 0.031 µM; in assay [2], 0.052 µM; in assay [3], 0.018 µM; in assay [4] it was 0.017 µM; in assay [5] it was 0.017 µM; in [6] it was 1.4 µM. The compound further returned an inhibition in assay [7] of 77%. Moreover, the Activity in assay [8] was 38.5%; in assay [9], 20.4%; in assay [10], 40.1%; in assay [11], 28.6%; in [12], “Dose-dependent effect”.

Turning to `COc1ccc(Nc2nc(N)c(C(=O)c3ccc([N+](=O)[O-])cc3)s2)cc1`, the IC50 in [1] came out at 0.28 µM; in [2] it was 0.31 µM; in assay [3], 0.029 µM; in [4], 0.031 µM; in assay [5], 0.35 µM.

Regarding `Nc1nc(Nc2ccc(F)cc2)sc1C(=O)c1ccccc1`, the IC50 in assay [1], in [2], in assay [3], in assay [4] and in [5] was over 10 µM each time.

With `Cc1ccc(Nc2nc(-n3ccnc3C)cs2)cc1`, the IC50 is 1.8 µM in assay [1]; 1.2 µM in [2]; 0.51 µM in assay [3]; 1.5 µM in assay [4]; 0.53 µM in assay [5]; 4 µM in assay [6]. The inhibition in [7] stood at 58%.

Consider `COc1ccc(C(=O)c2sc(Nc3ccc(F)cc3)nc2N)cc1`, for which the IC50 in assay [1], in assay [2], in assay [3], in assay [4] and in [5] was over 10 µM each time.

For `COc1ccc(C(=O)c2sc(Nc3ccc(Cl)cc3)nc2N)cc1`, the IC50 in assay [1], in assay [2], in assay [3], in assay [4] and in assay [5] was over 10 µM each time.

For the compound `Cc1ccc(Nc2nc(N)c(C(=O)c3ccccc3)s2)cc1`, the IC50 in assay [1] was found to be 2.8 µM; in assay [2], 1.5 µM; in assay [3] it was 0.21 µM; in assay [4], 0.37 µM; in assay [5] it was 0.9 µM.

Turning to `COc1cc(C(=O)c2sc(Nc3ccc(F)cc3)nc2N)cc(OC)c1OC`, the IC50 in assay [1] turned out to be 0.9 µM; in [2], 0.058 µM; in assay [3] it was 0.28 µM; in assay [4], 0.4 µM; in assay [5], 0.44 µM.

Regarding `Nc1nc(Nc2ccc(Cl)cc2)sc1C(=O)c1ccccc1`, the IC50 in assay [1], in assay [2], in assay [3], in assay [4] and in [5] was over 10 µM each time.

Regarding `COc1ccc(Nc2nc(N)c(C(=O)c3ccccc3)s2)cc1`, the IC50 in [1] amounted to 0.85 µM; in assay [2], 0.73 µM; in assay [3], 0.23 µM; in [4] it was 0.3 µM; in [5], 0.23 µM.
